Test results from ChEMBL document CHEMBL1129649, “A novel series of (phenoxyalkyl)imidazoles as potent H3-receptor histamine antagonists” (J Med Chem, 1996).

Key:
Mus musculus = test: In vivo evaluation for effect on brain tele-methylhistamine levels in mice; type: functional
Summary of the method: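 Male Swiss mice (18-22 g, groups of at least six) fasted 24 h, then dosed orally as salt suspended in 1% methylcellulose (doses as free base, starting at 10 mg/kg). Cerebral cortex taken 90 min later, homogenized in ice-cold 0.4 M perchloric acid; tele-methylhistamine measured by radioimmunoassay. ED50 calculated relative to maximal level produced by 10 mg/kg thioperamide.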

Histamine H3 receptor = Histamine H3 receptor (Rattus norvegicus, UniProt Q9QYN8); test: Rat Histamine H3 receptor antagonism determined by [K+] - evoked depolarization-induced release of [3H]histamine from rat cerebral cortex synaptosomes; type: functional, subcellular, Brain
Chain of Histamine H3 receptor (Q9QYN8 whole entry): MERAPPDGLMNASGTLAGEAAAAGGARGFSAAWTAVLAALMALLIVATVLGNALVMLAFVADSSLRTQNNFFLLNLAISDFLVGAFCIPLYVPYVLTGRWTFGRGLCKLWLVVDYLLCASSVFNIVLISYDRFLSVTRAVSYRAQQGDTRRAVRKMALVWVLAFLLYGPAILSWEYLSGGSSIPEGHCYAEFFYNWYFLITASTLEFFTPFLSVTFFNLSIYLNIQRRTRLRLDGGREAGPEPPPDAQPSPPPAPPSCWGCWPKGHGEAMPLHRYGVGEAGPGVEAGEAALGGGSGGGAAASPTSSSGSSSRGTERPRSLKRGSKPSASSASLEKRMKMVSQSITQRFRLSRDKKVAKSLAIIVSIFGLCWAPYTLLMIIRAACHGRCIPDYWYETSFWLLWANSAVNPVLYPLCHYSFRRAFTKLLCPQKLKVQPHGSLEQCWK

SMILES | Ki (Histamine H3 receptor) | ED50 (Mus musculus)
O=[N+]([O-])c1ccc(SCCc2c[nH]cn2)nc1 | – | 2.6 mg/kg
N#Cc1ccc(OCCCc2c[nH]cn2)cc1 | – | 0.54 mg/kg
N#Cc1ccc(OCCc2c[nH]cn2)cc1 | – | 1.2 mg/kg
CC(=O)c1ccc(OCCc2c[nH]cn2)cc1 | – | 3.2 mg/kg
c1ccc2cc(OCCc3c[nH]cn3)ccc2c1 | – | 1.5 mg/kg
O=[N+]([O-])c1ccc(CSCc2c[nH]cn2)cc1 | – | > 10 mg/kg
CCCc1ccc(OCCc2c[nH]cn2)cc1 | – | 1.6 mg/kg
Cc1ccc(OCCc2c[nH]cn2)cc1 | – | 2.3 mg/kg
N#Cc1ccccc1OCCc1c[nH]cn1 | – | > 10 mg/kg
COC(=O)c1ccc(OCCc2c[nH]cn2)cc1 | 5.1 nM | > 3 mg/kg
FC(F)(F)c1ccc(OCCCc2c[nH]cn2)cc1 | – | 0.6 mg/kg
Fc1c(F)c(F)c(OCCc2c[nH]cn2)c(F)c1F | > 500 nM | 10 mg/kg
O=[N+]([O-])c1ccc(OCCc2c[nH]cn2)cc1 | – | 0.66 mg/kg
O=[N+]([O-])c1ccc(NCCc2c[nH]cn2)nc1 | 29 nM | –
CCOC(=O)c1ccc(OCCc2c[nH]cn2)cc1 | 6 nM | > 10 mg/kg
O=[N+]([O-])c1ccc(NCCc2c[nH]cn2)cc1 | – | 10.7 mg/kg
S=C(NC1CCCCC1)N1CCC(c2cnc[nH]2)CC1 [THIOPERAMIDE] | – | 1 mg/kg

Second part, led by results:

Ki (Histamine H3 receptor) | SMILES | ED50 (Mus musculus)
21 nM | Clc1ccc(OCCc2c[nH]cn2)cc1 | 0.78 mg/kg
24 nM | Brc1ccc(OCCc2c[nH]cn2)cc1 | 2.9 mg/kg
38 nM | COc1ccc(OCCc2cnc[nH]2)cc1 | 2.9 mg/kg
9 nM | O=[N+]([O-])c1ccc(SCCc2c[nH]cn2)cc1 | 2.7 mg/kg
54 nM | O=C(c1ccccc1)c1ccc(OCCc2c[nH]cn2)cc1 | 2.6 mg/kg
39 nM | N#Cc1cccc(OCCc2c[nH]cn2)c1 | 2.9 mg/kg
12 nM | O=[N+]([O-])c1cccc(OCCc2c[nH]cn2)c1 | 0.9 mg/kg
68 nM | FC(F)(F)c1ccc(OCCc2cnc[nH]2)cc1 | > 10 mg/kg
> 500 nM | Clc1cc(Cl)cc(OCCc2c[nH]cn2)c1 | > 10 mg/kg
137 nM | c1ccc2c(OCCc3c[nH]cn3)cccc2c1 | 3.4 mg/kg
11 nM | Fc1ccc(OCCCc2cnc[nH]2)cc1 | 4.9 mg/kg
338 nM | O=C(c1ccc(OCCc2cnc[nH]2)cc1)N1CCCCC1 | > 10 mg/kg
3.7 nM | CCC(=O)c1ccc(OCCc2cnc[nH]2)cc1 | 0.95 mg/kg
80 nM | CCc1ccc(OCCc2cnc[nH]2)cc1 | > 10 mg/kg
